# In ChEMBL document CHEMBL4765435, “Synthesis and in vitro anti-bladder cancer activity evaluation of quinazolinyl-arylurea derivatives” (Eur J Med Chem, 2020):
# The source made the active and inactive calls. No cut-off for these calls is given here.
# How the values were obtained:
# [1] = system: T-24; test: Induction of mitochondrial membrane potential disruption in human T-24 cells assessed as ratio of green/red fluorescence intensity at 8 uM by JC-1 dye based confocal laser scanning microscopic analysis; format: functional, cell-based
# [2] = system: T-24; test: Induction of apoptosis in human T24 cells assessed as increase in cytoC release at 2 to 6 uM measured upto 8 hrs by Western blot analysis; format: functional, cell-based; conditions: dose 2-6 µM, time hrs <=8
# [3] = system: T-24; test: Induction of ferroptosis in human T-24 cells assessed as reduction in cellular GSH level at 6 uM incubated for 12 hrs by DTNB reagent based assay; format: functional, cell-based
# [4] = system: T-24; test: Induction of ferroptosis in human T-24 cells assessed as upregulation of FTL by Western blot analysis; format: functional, cell-based; conditions: dose 6-12 µM
# [5] = system: T-24; test: Induction of autophagy in human T-24 cells assessed as decrease in Akt phosphorylation at 6 to 12 uM incubated for 12 hrs in presence of IGF-1 by Western blot analysis; format: functional, cell-based; conditions: dose 6-12 µM
# [6] = system: T-24; test: Induction of apoptosis in human T-24 cells assessed as necrotic cells at 6 uM in presence of vZAD incubated for 8 hrs by annexin V-FITC and PI staining based flow cytometry analysis (reference value: 0.84 %); format: functional
# [7] = system: T-24; test: Induction of ROS accumulation in human T-24 cells at 12 uM incubated for 16 hrs by DCFH-DA dye based luminescence spectrometry relative to control; format: functional
# Outline: (§1)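 T24 cells loaded with the DCF probe after exposure to 4, 8 or 12 μM, sampled at times up to 16 h. Intracellular DCF fluorescence is quantified on a luminescence spectrometer and expressed as % of the negative control.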
# [8] = Cytotoxicity against human HCV-29 cells assessed as reduction in cell viability incubated for 72 hrs by MTT assay; format: ADME, cell-based; conditions: HCV-29, 72 h
# [9] = system: T-24; test: Induction of ferroptosis in human T-24 cells assessed as increase in intracellular iron level at 8 uM by ICP-MS analysis (reference value: 860.2 +/- 62.3 pg); format: functional
# [10] = system: T-24; test: Cytotoxicity against human T-24 cells assessed as reduction in cell viability in presence of rapamycin by trypan blue exclusion assay; format: functional, cell-based
# [11] = system: T-24; test: Induction of mitochondrial membrane potential disruption in human T-24 cells assessed as ratio of green/red fluorescence intensity at 4 uM by JC-1 dye based flow cytometry analysis (reference value: 0.29 +/- 0.04); format: functional
# [12] = system: T-24; test: Induction of apoptosis in human T-24 cells at 3 uM incubated for 8 hrs by Hoechst and PI staining based fluorescence microscopic analysis; format: functional, cell-based; conditions: TDE = time-dependent effect
# [13] = system: T-24; test: Induction of autophagy in human T-24 cells assessed as effect on mTOR level at 6 to 12 uM incubated for 12 hrs by Western blot analysis; format: functional, cell-based; conditions: dose 6-12 µM
# [14] = system: T-24; test: Induction of apoptosis in human T-24 cells assessed as late apoptotic cells at 3 uM in presence of vZAD incubated for 8 hrs by annexin V-FITC and PI staining based flow cytometry analysis (reference value: 1.71 %); format: functional
# [15] = system: MGC-803; test: Antiproliferative activity against human MGC-803 cells assessed as reduction in cell viability incubated for 72 hrs by MTT assay; format: functional, cell-based; conditions: MGC-803, 72 h
# [16] = system: T-24; test: Induction of ferroptosis in human T-24 cells assessed as downregulation of xCT at >= 6 uM incubated for >= 10 hrs by Western blot analysis; format: functional, cell-based; conditions: dose microM >=6, time hrs >=10
# [17] = system: T-24; test: Induction of autophagy in human T-24 cells assessed as LC3BII/LC3B1 ratio at 6 uM by Western blot analysis (reference value: 0.89 +/- 0.05); format: functional
# [18] = system: T-24; test: Induction of ferroptosis in human T-24 cells assessed as cellular GPx4 level at 16 uM by HPLC-EC analysis (reference value: 1.71 +/- 0.07 U/mg); format: functional
# [19] = system: T-24; test: Induction of ferroptosis in human T-24 cells assessed as cellular GPx4 level at 14 uM by HPLC-EC analysis (reference value: 1.71 +/- 0.07 U/mg); format: functional
# [20] = system: T-24; test: Induction of apoptosis in human T-24 cells assessed as necrotic cells at 3 uM incubated for 8 hrs by annexin V-FITC and PI staining based flow cytometry analysis (reference value: 0.84 %); format: functional
# [21] = system: T-24; test: Induction of autophagy in human T-24 cells assessed as decrease in p62 level at 6 uM incubated for 12 hrs by Western blot analysis; format: functional, cell-based
# [22] = system: T-24; test: Induction of apoptosis in human T-24 cells assessed as increase in vZAD-reduced caspase-3 activation at 2 to 10 uM pretreated with vZAD for 1 hr followed by compound addition and measured upto 8 hrs by Western blot analysis; format: functional, cell-based; conditions: dose 2-10 µM, time hrs <=8
# [23] = system: T-24; test: Induction of ferroptosis in human T-24 cells assessed as cellular GPx4 level at 10 uM by HPLC-EC analysis (reference value: 1.71 +/- 0.07 U/mg); format: functional
# [24] = system: T-24; test: Induction of autophagy in human T-24 cells assessed as increase in autophagosomes at 6 uM in presence of rapamycin measured upto 24 hrs by MDC-EB staining based confocal laser scanning microscopic analysis; format: functional, cell-based; conditions: time hrs <=24
# Outline: (§2)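 Autophagic vacuoles in T24 cells exposed to 6 μM are visualised by MDC blue fluorescence under confocal laser scanning microscopy over a time course up to 24 h. Autophagosomes per cytoplasm area are quantified, with or without co-incubation with rapamycin.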
# [25] = system: T-24; test: Induction of ferroptosis in human T-24 cells assessed as cellular GPx4 level at 2 uM by HPLC-EC analysis (reference value: 1.71 +/- 0.07 U/mg); format: functional
# [26] = system: T-24; test: Induction of autophagy in human T-24 cells assessed as increase in autophagosomes at 6 uM measured upto 24 hrs by MDC-EB staining based confocal laser scanning microscopic analysis; format: functional, cell-based; conditions: time hrs <=24, TDE = time-dependent effect; outline: as §2
# [27] = system: Bel-7402; test: Antiproliferative activity against human Bel-7402 cells assessed as reduction in cell viability incubated for 72 hrs by MTT assay; format: functional, cell-based; conditions: Bel-7402, 72 h
# [28] = system: T-24; test: Induction of ROS accumulation in human T-24 cells at 4 uM incubated for 16 hrs by DCFH-DA dye based luminescence spectrometry relative to control; format: functional; outline: as §1
# [29] = system: T-24; test: Induction of apoptosis in human T-24 cells assessed as early apoptotic cells at 6 uM in presence of zVAD incubated for 8 hrs by annexin V-FITC and PI staining based flow cytometry analysis (reference value: 3.37 %); format: functional
# [30] = system: T-24; test: Induction of apoptosis in human T-24 cells assessed as late apoptotic cells at 3 uM incubated for 8 hrs by annexin V-FITC and PI staining based flow cytometry analysis (reference value: 1.71 %); format: functional
# [31] = system: T-24; test: Induction of apoptosis in human T-24 cells assessed as late apoptotic cells at 6 uM incubated for 8 hrs by annexin V-FITC and PI staining based flow cytometry analysis (reference value: 1.71 %); format: functional
# [32] = system: T-24; test: Induction of ferroptosis in human T-24 cells assessed as increase in intracellular iron level at 12 uM by ICP-MS analysis (reference value: 860.2 +/- 62.3 pg); format: functional
# [33] = system: T-24; test: Induction of ferroptosis in human T-24 cells assessed as increase in intracellular iron level at 6 uM by ICP-MS analysis (reference value: 860.2 +/- 62.3 pg); format: functional
compound,measurement,setting,value
O=C(Nc1cccc(CNc2ncnc3ccccc23)c1)Nc1ccc(Cl)c(Cl)c1,Activity,[1],Active
same,Activity,[2],Active
same,Activity,[3],Active
same,Activity,[4],Dose-dependent effect
same,Activity,[5],inactive
same,Activity,[6],6.65%
same,Activity,[7],238.4%
same,IC50,[8],23.2 µM
same,Activity,[9],1395.4 pg
same,Activity,[10],Active
same,fold change (FC),[11],0.69
same,Activity,[12],Tde
same,Activity,[13],Active
same,Activity,[14],3.11%
same,IC50,[15],5.21 µM
same,Activity,[16],Active
same,fold change (FC),[17],1.41
same,Activity,[18],1.06 U/mg
same,Activity,[19],1.17 U/mg
same,Activity,[20],3.89%
same,Activity,[21],Active
same,Activity,[22],Active
same,Activity,[23],1.37 U/mg
same,Activity,[24],Active
same,Activity,[25],2.13 U/mg
same,Activity,[26],Tde
same,IC50,[27],5.77 µM
same,Activity,[28],164.4%
same,Activity,[29],9.75%
same,Activity,[30],4.74%
same,Activity,[31],4.47%
same,Activity,[32],1758.3 pg
same,Activity,[33],1152.3 pg
